Measurements gathered from unrelated publications.
Lines come from different studies, so protocols differ.
Target: Non-receptor tyrosine-protein kinase TNK1 (TNK1, Homo sapiens, UniProt Q13470)
Residues used in one study (Q13470 1-666): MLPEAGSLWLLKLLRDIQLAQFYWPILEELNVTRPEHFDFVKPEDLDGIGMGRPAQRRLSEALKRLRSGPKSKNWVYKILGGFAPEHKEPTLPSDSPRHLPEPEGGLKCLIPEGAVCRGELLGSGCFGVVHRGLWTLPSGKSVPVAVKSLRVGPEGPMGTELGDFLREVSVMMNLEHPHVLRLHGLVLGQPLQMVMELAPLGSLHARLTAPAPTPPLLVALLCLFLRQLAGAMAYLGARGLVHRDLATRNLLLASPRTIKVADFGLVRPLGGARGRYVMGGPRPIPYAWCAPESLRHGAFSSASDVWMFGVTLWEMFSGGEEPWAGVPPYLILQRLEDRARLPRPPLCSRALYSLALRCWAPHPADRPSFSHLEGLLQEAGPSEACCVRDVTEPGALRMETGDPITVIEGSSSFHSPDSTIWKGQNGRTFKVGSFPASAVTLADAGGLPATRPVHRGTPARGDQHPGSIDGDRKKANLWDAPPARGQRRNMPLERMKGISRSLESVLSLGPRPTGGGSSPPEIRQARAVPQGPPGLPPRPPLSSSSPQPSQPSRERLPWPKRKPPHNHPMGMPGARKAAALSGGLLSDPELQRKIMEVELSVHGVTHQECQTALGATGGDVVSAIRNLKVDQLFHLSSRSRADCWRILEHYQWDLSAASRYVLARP

Cc1ccc(C(=O)Nc2ccc(CN3CCN(C)CC3)c(C(F)(F)F)c2)cc1C#Cc1cnc2cccnn12 — remaining activity (enzyme activity, inhibitor; 23.5 nM): 13%
O=C(Nc1cnn(-c2csc(C(=O)NC3COC3)c2)c1)Nc1ccccc1Cl — remaining activity (enzyme activity, inhibitor; 5 µM): 100%
CCOC(=O)c1cc2cc(-c3cc(C(=O)NCc4ccc(C(=O)O)cc4)nn3C)ccc2[nH]1 — remaining binding (cell-free assay, competition with immobilised ligand; 0.1 µM): 88%
c1nc2c(Nc3ccc4c(c3)OCCO4)nc(Nc3ccc4c(c3)OCCO4)nc2[nH]1 — activity vs control (enzyme activity, inhibitor; 10 µM): 14%
Nc1ncnc2occ(-c3ccc(NC(=O)Nc4cc(C(F)(F)F)ccc4F)cc3)c12 — remaining signal (cell-free assay, inhibitor; 20 µM): 6.8%
CC(C)(C)c1nc2c(s1)c1nc(N)ncc1c1ccc(NS(=O)(=O)c3c(F)cccc3F)c(F)c12 — remaining activity (enzyme activity, inhibitor, radiometric; 1 µM): 82%
Cc1sc(C(=O)NC2COC2)cc1-n1cc(NC(=O)Nc2c(F)cccc2Cl)cn1 — remaining activity (enzyme activity, inhibitor; 10 µM): 105%
CC(C)(O)[C@H]1CC[C@H](Nc2ccc3ncc(-c4cccc(C(F)(F)F)c4)n3n2)CC1 — remaining activity (enzyme activity, inhibitor; 1 µM): 52.4%
CC(=O)N1CCC(c2ccc(C(=O)NC(=N)N)cc2C(F)(F)F)CC1 — remaining binding (cell-free assay, competition with immobilised ligand; 1 µM): 89%
CC/C(=N\NC(=O)NCc1cccc(O)c1)c1ccc(O)c(C)c1O — inhibition (enzyme activity, inhibitor; 0.1 µM): -1.1%
